Assay outcomes from PubChem BioAssay.
SIRT5 block: SIRT5 desuccinylase inhibitors, primary screen, biochemical, fluorescence imaging, single point, set 5. inhibition, % at 15 µM. actives 1.1% (n = 330,000). Purified SirT5, succinyl-peptide AMC, trypsin-coupled fluorescence. NAD-dependent protein deacylase sirtuin-5, mitochondrial (Homo sapiens), Q9NXA8; in the data active = inhibition above about 15%
CASP6 VEID inh: human caspase-6 inhibitors, primary screen, biochemical, VEID-R110 fluorescence, single point, set 2; purified caspase-6, Z-VEID-R110 cleavage fluorescence; P55212; actives 0.53% (n = 350,000); inhibition, % at 12.5 µM;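 active = mean inhibition across replicates at least about 35%, with every replicate also reaching that limit, limit read from the data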
Target sequence (P55212 24-179 limits assumed): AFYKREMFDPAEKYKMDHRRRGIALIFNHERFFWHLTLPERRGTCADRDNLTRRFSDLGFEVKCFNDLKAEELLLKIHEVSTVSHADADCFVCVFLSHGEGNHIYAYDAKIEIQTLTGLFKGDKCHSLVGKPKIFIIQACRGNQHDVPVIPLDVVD
Target sequence (P55212 194-293 limits assumed): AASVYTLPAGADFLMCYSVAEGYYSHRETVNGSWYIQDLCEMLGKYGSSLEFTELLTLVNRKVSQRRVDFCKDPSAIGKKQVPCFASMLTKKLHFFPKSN
NSD2 HMT inh: NSD2 histone methyltransferase inhibitors, primary screen, biochemical, AlphaScreen, single concentration, set 2; AID 743445, 2014; actives 0.54% (n = 310,000); inhibition, % at 12.5 µM; NSD2 peptide methylation, 120 min; in the data active = inhibition above about 50%
UCH37 inh: inhibitors of human UCH37 deubiquitinase, primary screen, biochemical, Ub-AMC cleavage, fluorescence. actives 0.33% (n = 330,000). purified proteasome/UCH37. AID 588478, 2011. Ubiquitin carboxyl-terminal hydrolase isozyme L5 (Homo sapiens), Q9Y5K5. inhibition, % (no concentration beside the values);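 active = mean inhibition over replicate wells above about 20%, limit read from the data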
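Material: human UCH37 enzyme supplied as purified proteasome complex. Measure: % inhibition of Ub-AMC cleavage fluorescence. Medium: pH 7.4 Tris-HCl (50 mM) with ovalbumin, ATP-MgCl2, DTT. Times: 30 min preincubation with enzyme, 25 min cleavage at room temperature. Detection: AMC fluorescence intensity at 355/460 nm.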
FGF22 binding: binders of human FGF22 protein, primary screen, FGF22 synaptogenesis inhibitor project, biophysical, thermal shift, single point | recombinant FGF22 thermal shift, SYPRO orange fluorescence; percent of sucrose octasulfate shift, DMSO zero | activity (Tm shift, normalised), % at 9.99 µM | Fibroblast growth factor 22 (Homo sapiens), Q9HCT0 | actives 1.5% (n = 340,000);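 active = mean Tm shift, scaled 0 neutral to 100 positive control, at about 1.3% or above, every replicate too, limit read from the data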
Target sequence (Q9HCT0 whole entry, looked up): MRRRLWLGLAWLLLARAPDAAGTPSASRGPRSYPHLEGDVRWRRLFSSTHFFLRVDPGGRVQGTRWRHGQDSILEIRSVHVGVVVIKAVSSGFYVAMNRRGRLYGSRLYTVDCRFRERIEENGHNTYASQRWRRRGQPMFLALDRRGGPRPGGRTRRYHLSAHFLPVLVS
A number is an active result; 0 = inactive; - = no result given; ! = a repeat was not active. Only some compounds are listed: those with a hit (about 2.6% of all), similar ones and a draw of the others.

SMILES	SIRT5 block	CASP6 VEID inh	NSD2 HMT inh	UCH37 inh	FGF22 binding
CC1CCCCC12NC(=O)N(CC(=O)NCc1ccccc1)C2=O (stereo not drawn)	0	0	0	0	0
CCOC1(c2ccccc2)CC1C(=O)NN=Cc1cccc([N+](=O)[O-])c1 (stereo not drawn)	-	-	-	0	-
C[C@H](CO)N1C[C@H](C)[C@H](CN(C)C(=O)c2ccccc2F)Oc2ncc(-c3ccccc3)cc2C1=O	0	0	-	-	0
C[C@H](CO)N1C[C@H](C)[C@@H](CN(C)CC2CCCCC2)OCCCC[C@H](C)Oc2ccc(NC(=O)Nc3cccc4ccccc34)cc2C1=O	0	0	-	-	1.5
Nc1nc(N)c(N=Nc2ccc(S(N)(=O)=O)cc2)c(=O)[nH]1	0	0	0	-	0
O=C(NCC[C@H]1CC[C@@H](NC(=O)c2cccnc2)[C@@H](CO)O1)Nc1ccc(Cl)cc1	0	0	-	-	0
O=C1CC2(CCCCC2)Oc2ccccc21	30.7	0	-	0	0
CCn1cc(C=NNC(=O)c2ccc3c(c2)OCO3)cn1	-	-	-	0	-
COC(=O)C1SCC2C(=O)N(Cc3ccc(Cl)cc3)CC(=O)N21 (stereo not drawn)	0	0	0	0	0
O=[N+]([O-])c1cccc(-c2ccc(C=Nn3c(-c4ccccc4)n[nH]c3=S)o2)c1	-	-	-	0	-
O=S(=O)(c1ccccc1)c1nc(-c2ccco2)oc1Nc1ccccc1	0	0	0	0	0
Cc1ccc(Cc2cnc(N3C(=N)SC(C)C3=O)s2)cc1 (stereo not drawn)	0	0	0	0	43.2
CNC(=O)/C(C#N)=C/c1ccc(-c2ccccc2[N+](=O)[O-])o1	0	0	0	0	0
Cc1nc2c(-c3ccc(F)cc3)cnn2c2c1CCC2	0	56	0	0	0
CC(Cc1c[nH]c2ccccc12)C(=O)O (stereo not drawn)	0	37.9	-	0	0
C[C@@H]1CCCCO[C@@H](CN(C)Cc2ccc(C(F)(F)F)cc2)[C@@H](C)CN([C@H](C)CO)C(=O)c2cc(NS(=O)(=O)c3ccc(F)cc3)ccc2O1	0	0	-	-	0
Cc1c(NC(=O)C(C)OC(=O)c2sc3ccccc3c2Cl)c(=O)n(-c2ccccc2)n1C (stereo not drawn)	0	0	0	0	0
COc1cccc(C(=O)OCC(=O)Nc2sc3c(c2C(N)=O)CCC3)c1O	0	40.8	0	0	0
COc1ccc(OC2C(=O)N(c3cc(C)ccc3C)C2c2ccc(OC)c(OC)c2)cc1 (stereo not drawn)	-	-	0	0	-
C[C@H](O)C#Cc1ccc2c(c1)O[C@@H](CN(C)Cc1ccc(-c3ccccc3)cc1)[C@@H](C)CN([C@H](C)CO)S2(=O)=O	23	0	-	-	0
C[C@H]1CN([C@@H](C)CO)C(=O)c2cc(Br)cnc2O[C@H]1CN(C)C(=O)c1ccccn1	19!	0	-	-	0
COCCN1C(=O)N[C@@H](c2cccc(C(F)(F)F)c2)[C@H](C(=O)OC)[C@H]1C	0	0	-	0	0
c1ccc(COc2ncnc3c2ncn3CCCN2CCN(c3ccccn3)CC2)cc1	0	0	-	-	0
CCC(=O)N1CC2(CN(Cc3ccc(Cl)cc3)C2)c2c([nH]c3cc(OC)ccc23)[C@H]1CO	-	-	-	-	0
CC(C)(C)NC(=O)C(c1ccccn1)N(C(=O)c1csnn1)C1CCCC1 (stereo not drawn)	27	0	0	0	0
SMILES	SIRT5 block	CASP6 VEID inh	NSD2 HMT inh	UCH37 inh	FGF22 binding
C[C@@H]1CN([C@H](C)CO)C(=O)c2ccccc2-c2ccccc2CO[C@H]1CN(C)C(=O)[C@@H]1CCCN1C	0	0	-	-	0
COc1ccc(N2CCN(CC(=O)Nc3cccc(S(=O)(=O)N4CCOCC4)c3)CC2)cc1	15	0	0	0	0
COc1ccc(C=NNC(=O)c2sc(C)nc2C)cc1	-	-	-	0	-
Nc1ncc(-n2cncn2)c(-c2ccccc2)n1	0	0	0	0	43
O=C(Nc1cc([N+](=O)[O-])ccc1O)c1ccc2c(c1)C(=O)N(Cc1ccco1)C2=O	0	41.5	0	0	0
CN(C)S(=O)(=O)c1cccc(NC(=S)N/N=C/c2ccc(O)c(O)c2O)c1	0	38	0	-	0
c1ccc(CNC23CC4CC(CC(C4)C2)C3)nc1	0	0	0	0	43
C[C@@H]1CCCCO[C@@H](CN(C)Cc2ccc(C(F)(F)F)cc2)[C@@H](C)CN([C@H](C)CO)C(=O)c2cc(NS(=O)(=O)c3ccccc3)ccc2O1	0	0	-	-	-
COc1ccc2c(c1)CCC1=C2NC(=S)NC1c1ccc(N(C)C)cc1 (stereo not drawn)	15.3	0	0	0	0
COc1ccc2cc(C(=O)C3CCCN(C(=O)CSc4nnc(C)o4)C3)ccc2c1 (stereo not drawn)	0	0	0	0	0
C[C@@H](O)C#Cc1cnc2c(c1)C(=O)N([C@@H](C)CO)C[C@H](C)[C@@H](CN(C)Cc1ccccn1)O2	0	0	-	-	0
CSc1ncc(C(C)=O)c(C)n1	0	0	0	0	2.5
CCOc1cc(CNS(=O)(=O)c2cn(C)cn2)cc(OCC)c1OCC	0	0	0	0	0
CN(C)S(=O)(=O)c1cccc(C(=O)Nc2ccc(S(=O)(=O)N3CCCC3)cc2)c1	0	0	0	0	44.1
O=C(COC(=O)CNC(=O)c1ccccc1)NC(=O)NC1CCCCC1	23.2	0	0	0	0
Cc1ccc([N+](=O)[O-])cc1NC(=O)C(C)N1CCCCC1 (stereo not drawn)	0	40.0	0	0	0
CO[C@@H]1CN(C)C(=O)c2ccc(NC(=O)c3cccc(F)c3)cc2OC[C@H](C)N(CC2CC2)C[C@H]1C	0	0	-	-	0
Cc1ccc(C(=O)Nc2c(C)cc(-c3ccccc3)oc2=O)cc1	0	0	0	0	43
CSc1nnc(-c2cccs2)n1C	0	0	0	0	43
CCOP(=O)(OCC)C(NC(=O)Nc1c(C)cc(C)cc1C)c1ccccc1 (stereo not drawn)	0	0	0	0	43
C[C@@H]1CCCCO[C@H](CN(C)C(=O)CCC(F)(F)F)[C@H](C)CN([C@@H](C)CO)C(=O)c2cc(NS(=O)(=O)c3ccc(Cl)cc3)ccc2O1	16.7!	0	-	-	0
Cc1ccc(NC2=NCC(=O)N2C2CCCC2)cc1	0	0	0	0	43
CC(=NNC(=O)C1CC1)c1ccc(Cl)c(Cl)c1	-	-	-	0	-
O=C(NCCO)Nc1ccc(Cl)cc1	19	0	0	0	0
C[C@@H]1CCCCO[C@H](CN(C)Cc2ccncc2)[C@@H](C)CN([C@H](C)CO)C(=O)c2cc(NS(=O)(=O)c3ccccc3)ccc2O1	0	0	-	-	0
N/C(=N\OC(=O)C1CCCCC1)c1ccncc1	0	0	0	0	43
CCC(=O)N1C[C@H](C)[C@@H](OC)CN(C)C(=O)c2cc(NC(=O)CC(F)(F)F)ccc2OC[C@H]1C	0	0	-	-	0
